Assay results published in ChEMBL document CHEMBL5376022, “Design, synthesis and biological evaluation of novel pyrimidine derivatives as bone anabolic agents promoting osteogenesis via the BMP2/SMAD1 signaling pathway” (RSC Med Chem, 2024).
Activity calls are given as the source filed them. The rule behind the calls is not given here.

How the values were obtained:
[1] = test system: Calvarial osteoblast; experiment: Induction of osteogenesis in BALB/c mouse calvarial osteoblast cells using PNPP as substrate assessed as increase in ALP activity at 0.1 to 10 nM measured after 48 hrs by spectrophotometry; type: functional, cell-based; settings: Calvaria, dose 0.1-10 nM
Procedure, shortened: (§1)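 Neonatal BALB/c calvarial osteoblasts, 2 × 10³ cells per well, adhered 24 h, then exposed to compounds (1 pM to 1 μM range) in osteoblast differentiation medium for 48 h. Cells frozen overnight at −80 or −20 °C, thawed at 37 °C to expose ectoenzyme; p-nitrophenyl phosphate added and ALP activity read at 405 nm. Untreated cells as control.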

[2] = test system: Calvarial osteoblast; experiment: Cytotoxicity in BALB/c mouse calvarial osteoblast cells at 0.001 to 1000 nM incubated for 48 hrs by MTT assay; type: toxicity, cell-based, Calvaria; settings: 1 µM, dose 0.001-1000 nM
Procedure, shortened: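 Primary calvarial osteoblasts from 1–2 day old BALB/c pups (collagenase/dispase digests, α-MEM with 10% FBS) seeded at 2 × 10³ per well. MTT added for 4 h at 37 °C, formazan dissolved in DMSO, absorbance read at 570 nm.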

[3] = test system: Calvarial osteoblast; experiment: Induction of cell proliferation of BALB/c mouse calvarial osteoblast cells at 0.001 nM incubated for 48 hrs by MTT assay relative to control; type: functional, Calvaria
Procedure, shortened: (§2)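 Primary calvarial osteoblasts from 1–2-day-old neonatal BALB/c pups, released by dispase/collagenase digestion and grown in α-MEM with 10% FBS. Seeded at 2 × 10³ cells per well, treated after 24 h for 48 h in α-MEM with 5% FBS, 10 mM β-glycerophosphate and 50 μg mL⁻¹ ascorbic acid. MTT added for 4 h at 37 °C, formazan dissolved in DMSO, absorbance read at 570 nm versus untreated cells.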

[4] = Induction of osteogenesis in BALB/c mouse MSC cells assessed as increase in mineral nodule formation at 0.1 nM treated for 21 days with compound refreshment for every 48 hrs by Alizarin red S staining based analysis relative to control; type: functional; settings: time 21 day
Procedure, shortened: (§3)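 Bone marrow cells were flushed from the long bones of 6–8-week-old BALB/c mice and seeded at 2 × 10⁶ per well. Medium: 10% FBS, 100 nM dexamethasone, 50 μg mL⁻¹ ascorbic acid and 10 mM β-glycerophosphate. Compound and medium were renewed every 48 h for 21 days. Cells were fixed in 4% paraformaldehyde and stained with Alizarin red (pH 4.2). Stain was eluted with 10% cetylpyridinium chloride for 1 h and read at 595 nm versus control.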

[5] = test system: Calvarial osteoblast; experiment: Induction of osteogenesis in BALB/c mouse calvarial osteoblast cells using PNPP as substrate assessed as increase in ALP activity at 0.001 to 10 nM measured after 48 hrs by spectrophotometry; type: functional, cell-based; settings: Calvaria, dose 0.001-10 nM; procedure, shortened: as §1
[6] = test system: Calvarial osteoblast; experiment: Induction of cell proliferation of BALB/c mouse calvarial osteoblast cells at 0.1 nM incubated for 48 hrs by MTT assay relative to control; type: functional, Calvaria; procedure, shortened: as §2
[7] = Induction of osteogenesis in BALB/c mouse MSC cells assessed as increase in mineral nodule formation at 0.001 nM treated for 21 days with compound refreshment for every 48 hrs by Alizarin red S staining based analysis relative to control; type: functional; settings: time 21 day; procedure, shortened: as §3

Structure (SMILES)	Activity [1]	Activity [2]	Activity [3] [%]	Activity [4] [%]	Activity [5]	Activity [6] [%]	Activity [7] [%]
CCCCCC(=O)Nc1nc(-c2ccc(Cl)cc2)c(Cl)c(-c2cc(OC)c(OC)cc2OC)n1	Active	Non-Toxic	~18	~27			
CCCCCC(=O)Nc1nc(-c2ccc(Br)cc2)cc(-c2cc(OC)c(OC)cc2OC)n1		Non-Toxic	~22	~25	Active	~25	~24
COc1cc(OC)c(-c2cc(-c3ccc(Br)cc3)nc(N)n2)cc1OC	Active	Non-Toxic		~23		~30	
